In brackets after ≈: the same amount, converted by molar mass.
Assays:
coxsackievirus B4 (CBV4) = assay: Plaque assay for antiviral activity, BGM cells; format: cell-based; conditions: for mean % of reduction, coxsackievirus B4: nontoxic dose, viral titers 1 × 10^5, 1 × 10^6, 1 × 10^7; for SI: CC50/IC50 ratio
Summary of the method: (§1)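 Nontoxic dilutions were mixed 1:1 (100 µL each) with virus (10⁵–10⁷) for 0.5 h at 37 °C. Tenfold dilutions were plated on Hep-2 (HAdV7), FRHK-4 (HAV HM175) or BGM (CBV4), adsorbed 1 h at 37 °C under 5% CO₂, and overlaid with 2× DMEM plus 1% agarose. Plaques were fixed with formalin, stained with crystal violet and counted as pfu/mL. IC50 is the half-maximal plaque reduction; SI = CC50/IC50. Triplicates.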

[1] = tested on: hepatitis A virus (HAV) HM175; assay: Plaque assay for antiviral activity, FRHK-4 cells; format: cell-based; conditions: for mean % of reduction, hepatitis A virus HM175: nontoxic dose, viral titers 1 × 10^5, 1 × 10^6, 1 × 10^7
Summary of the method: as §1

Vero = assay: Cytotoxicity test; format: cell-based; conditions: Vero cell line
Summary of the method: (§2)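 Stocks of 50 mg/mL in DMSO, with antibiotic–antimycotic added, were diluted twofold in DMEM. Cells at 2 × 10⁵ cells/mL were grown 24 h at 37 °C under 5% CO₂ to confluence, then exposed 72 h. Morphology was scored daily by inverted microscopy. Viable cells were counted by 0.4% trypan blue exclusion after trypsinisation. CC50 halves OD492 of treated versus untreated uninfected cells. Triplicates.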

HCVcc genotype 4 = assay: Antiviral bioassay against ED-43/SG-Feo; format: cell-based, hepatitis C virus genotype 4a; conditions: for mean % of reduction, HCVcc genotype 4: nontoxic dose, viral titers 1 × 10^5, 1 × 10^6, 1 × 10^7
FRHK-4 = assay: Cytotoxicity test; format: cell-based; conditions: FRHK-4 cell line
Summary of the method: as §2

[2] = tested on: herpes simplex virus type 1 (HSV-1); assay: Plaque assay for antiviral activity, Vero cells; format: cell-based; conditions: for mean % of reduction, herpes simplex virus type-1: nontoxic dose, viral titers 1 × 10^5, 1 × 10^6, 1 × 10^7; for IC50: Human alphaherpesvirus 1, Vero
Hep-2 = assay: Cytotoxicity test; format: cell-based; conditions: Hep-2 cell line
Summary of the method: as §2

Huh 7.5 = assay: Cytotoxicity test; format: cell-based; conditions: Huh 7.5 cell line
Summary of the method: as §2

BGM = assay: Cytotoxicity test; format: cell-based; conditions: for nontoxic dose: BGM cell line
Summary of the method: as §2

[3] = tested on: adenovirus type 7 (HAdV7); assay: Plaque assay for antiviral activity, Hep-2 cells; format: cell-based; conditions: for mean % of reduction, adenovirus type 7: nontoxic dose, viral titers 1 × 10^5, 1 × 10^6, 1 × 10^7
Summary of the method: as §1

Cytotoxicity test [4] = format: cell-based; conditions: African green monkey, uninfected Vero cells
Summary of the method: as §2

Cytotoxicity test [5] = format: cell-based; conditions: rhesus monkey, uninfected FRHK-4 cells
Summary of the method: as §2

Cytotoxicity test [6] = format: cell-based; conditions: human, uninfected Hep-2 cells
Summary of the method: as §2

USP7 enzyme = USP7 enzyme (Homo sapiens, UniProt Q93009); assay: USP7 Inhibitor Screening Assay Kit; format: biochemical; conditions: for inhibition at 0.1 µg/mL / inhibition at 1 µg/mL / inhibition at 10 µg/mL / inhibition at 100 µg/mL: read-out: inhibition percentage against USP7
Summary of the method: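 Human recombinant USP7 from a commercial kit was stabilised with DTT and used at 0.4 ng/µL. Ub-AMC substrate was diluted 400-fold in 1× assay buffer, test compound or inhibitor buffer was added, and the enzyme started the reaction. After 30 min at room temperature with rotation, fluorescence was read at 360 nm excitation and 460 nm emission, minus blank.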

Cytotoxicity test [7] = format: cell-based; conditions: human, uninfected Huh 7.5 cells
Summary of the method: as §2

Cytotoxicity test [8] = format: cell-based; conditions: African green monkey, uninfected BGM cells
Summary of the method: as §2

USP7 enzyme, sequence (Q93009 whole entry): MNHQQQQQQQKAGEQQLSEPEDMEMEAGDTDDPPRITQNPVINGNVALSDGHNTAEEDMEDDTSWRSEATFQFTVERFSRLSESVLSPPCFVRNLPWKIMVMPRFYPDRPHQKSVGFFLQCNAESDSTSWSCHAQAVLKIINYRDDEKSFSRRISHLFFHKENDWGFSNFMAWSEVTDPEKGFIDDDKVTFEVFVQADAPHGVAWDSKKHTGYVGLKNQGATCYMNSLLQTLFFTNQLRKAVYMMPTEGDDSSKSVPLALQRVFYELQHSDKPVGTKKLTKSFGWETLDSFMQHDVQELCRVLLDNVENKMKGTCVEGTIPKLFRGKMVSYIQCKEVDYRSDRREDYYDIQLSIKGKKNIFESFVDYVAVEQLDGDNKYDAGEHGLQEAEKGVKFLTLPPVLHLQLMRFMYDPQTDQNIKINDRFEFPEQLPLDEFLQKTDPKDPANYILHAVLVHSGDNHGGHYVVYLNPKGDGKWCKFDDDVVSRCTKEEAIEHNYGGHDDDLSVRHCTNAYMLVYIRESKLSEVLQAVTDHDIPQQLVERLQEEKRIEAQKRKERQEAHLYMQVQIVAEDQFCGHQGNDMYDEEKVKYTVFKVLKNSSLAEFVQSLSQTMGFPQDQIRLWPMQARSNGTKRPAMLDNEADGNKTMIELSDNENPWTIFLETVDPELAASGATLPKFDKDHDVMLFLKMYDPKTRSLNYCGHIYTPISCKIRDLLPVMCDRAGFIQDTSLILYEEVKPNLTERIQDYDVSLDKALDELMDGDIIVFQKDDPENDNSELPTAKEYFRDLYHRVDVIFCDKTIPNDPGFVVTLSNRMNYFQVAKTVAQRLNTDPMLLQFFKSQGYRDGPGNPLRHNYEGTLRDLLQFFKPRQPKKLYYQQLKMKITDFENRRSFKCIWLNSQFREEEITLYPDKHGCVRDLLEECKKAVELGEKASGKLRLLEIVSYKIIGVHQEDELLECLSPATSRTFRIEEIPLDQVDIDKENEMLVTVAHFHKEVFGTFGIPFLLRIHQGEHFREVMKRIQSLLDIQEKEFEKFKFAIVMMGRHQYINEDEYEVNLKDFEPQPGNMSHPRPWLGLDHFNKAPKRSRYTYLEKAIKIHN

SMILES | mean % of reduction, coxsackievirus B4 (coxsackievirus B4 (CBV4)) [%] | mean % of reduction, hepatitis A virus HM175 [1] [%] | nontoxic dose (Vero) [µg/mL] | mean % of reduction, HCVcc genotype 4 (HCVcc genotype 4) [%] | nontoxic dose (FRHK-4) [µg/mL] | mean % of reduction, herpes simplex virus type-1 [2] | nontoxic dose (Hep-2) [µg/mL] | nontoxic dose (Huh 7.5) [µg/mL] | nontoxic dose (BGM) [µg/mL] | mean % of reduction, adenovirus type 7 [3] [%] | further results
N#Cc1cc(-c2nc3ccccc3s2)c(=O)n(NS(=O)(=O)c2ccc(Cl)cc2)c1N [compound 13b, N-(6-Amino-3-(benzo[d]thiazole-2-yl)-5-cyano-2-oxopyridine-1(2H)-yl)-4-chlorobenzensulfonamide] | 30.0 | 26.7 | 100 | 26.7 | 100 | 26.7% | 100 | 100 | 100 | 16.7 | –
O=c1c(-c2nc3ccccc3s2)cc2c(n1NS(=O)(=O)c1ccccc1)CCCC2 [compound 7a] | – | 30.0 | 110 | 30.0 | 110 | 40.0% | 110 | 100 | 110 | 10.0 | SI (coxsackievirus B4 (CBV4); Coxsackievirus B4): 2.95; IC50 (coxsackievirus B4 (CBV4); Coxsackievirus B4): 88 µg/mL (≈ 201 µM); CC50 (BGM; uninfected host cells, section Coxsackievirus B4): 260 µg/mL (≈ 594 µM)
O=c1c(-c2nc3ccccc3s2)cc2c(n1NS(=O)(=O)c1ccc(Cl)cc1)CCCC2 [compound 7b] | – | – | 130 | – | 130 | - ^a | 130 | 130 | 130 | – | –
CCOC(=O)c1cc(-c2nc3ccccc3s2)c(=O)n(NS(=O)(=O)c2ccc(C)cc2)c1N [compound 13f, Ethyl-2-amino-5-(benzo[d]thiazole-2-yl)-1-(4-methylphenylsulfonamido)-6-Oxo-1,6-dihydropyridine-3-carboxylate] | 20.0 | 20.0 | 140 | 20.0 | 140 | 23.3% | 140 | 140 | 130 | 16.7 | –
N#Cc1cc(-c2nc3ccccc3s2)c(=O)n(NS(=O)(=O)c2ccccc2)c1N [compound 13a, N-(6-Amino-3-(benzo[d]thiazole-2-yl)-5-cyano-2-oxopyridine-1(2H)-yl)benzensulfonamide] | – | 60 | 110 | 56.7 | 110 | – | 110 | 100 | 100 | 50 | SI (coxsackievirus B4 (CBV4); Coxsackievirus B4): 2.86; SI ([1]; CC50/IC50 ratio, Hepatitis A Virus HM175): 2.89; IC50 ([1]; Hepatovirus A, FRhK-4): 90 µg/mL (≈ 213 µM); CC50 (Cytotoxicity test [4]): 280 µg/mL (≈ 661 µM); SI (HCVcc genotype 4; CC50/IC50 ratio, HCVcc Genotype 4): 3.09; CC50 (Cytotoxicity test [5]): 260 µg/mL (≈ 614 µM); SI ([2]; CC50/IC50 ratio, Herpes Simplex Virus): 3.73; IC50 [2]: 75 µg/mL (≈ 177 µM); CC50 (Cytotoxicity test [6]): 270 µg/mL (≈ 638 µM); IC50 (USP7 enzyme): 11.3 µM; inhibition at 0.1 µg/mL (USP7 enzyme): 11.8%; inhibition at 1 µg/mL (USP7 enzyme): 35.8%; inhibition at 10 µg/mL (USP7 enzyme): 54%; inhibition at 100 µg/mL (USP7 enzyme): 81.5%; CC50 (Cytotoxicity test [7]): 260 µg/mL (≈ 614 µM); CC50 (Cytotoxicity test [8]): 240 µg/mL (≈ 567 µM); SI ([3]; CC50/IC50 ratio, Adenovirus Type 7): 2.45
Nc1nc2c(ncn2COCCO)c(=O)[nH]1 [acyclovir, reference compound] | – | – | – | – | – | – | – | – | – | – | CC50 (Cytotoxicity test [4]): 2.8 µg/mL (≈ 12.4 µM); IC50 [2]: 0.7 µg/mL (≈ 3.11 µM); IC50 (USP7 enzyme): 11 µM; inhibition at 0.1 µg/mL (USP7 enzyme): 18.7%; inhibition at 1 µg/mL (USP7 enzyme): 35%; inhibition at 10 µg/mL (USP7 enzyme): 71.7%; inhibition at 100 µg/mL (USP7 enzyme): 84.5%
Cc1ccc(S(=O)(=O)Nn2c(N)c(C#N)cc(-c3nc4ccccc4s3)c2=O)cc1 [compound 13c, N-(6-Amino-3-(benzo[d]thiazole-2-yl)-5-cyano-2-oxopyridine-1(2H)-yl)-4-methylbenzensulfonamide] | 10.0 | 6.7 | 110 | 10.0 | 110 | 10.0% | 110 | 100 | 110 | 3.3 | –
